Measurements: ChEMBL document CHEMBL1782022, “Potent macrocyclic inhibitors of insulin-regulated aminopeptidase (IRAP) by olefin ring-closing metathesis” (J Med Chem, 2011)

Key:
Aminopeptidase N = Aminopeptidase N (Homo sapiens, UniProt P15144); assay: Inhibition of catalytic activity of recombinant human AP-N transfected in human HEK-293 cells assessed as cleavage of substrate L-leucine-p-nitroanilide to L-leucine and p-nitroaniline measured every 5 mins for 10 to 50 mins by spectrophotometric analysis; assay type: cell-based, HEK293
[1] = Displacement of [3H]AL-11 from IRAP of CHO-K1 cell membrane preincubated for 40 mins in presence of 30 mM EDTA and 600 uM 1,10-Phenantrone after 30 mins by scintillation counting; assay type: cell membranes, Cricetulus griseus
How it was run: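 Chelators EDTA (5 mM final) and 1,10-phenanthroline (100 μM final) were present both in the 40 min, 37 °C preincubation of CHO-K1 membranes (4 × 10⁵ cells, 50 mM Tris-HCl pH 7.4) with compound (10⁻⁹–10⁻⁵ M) and during the binding step. Binding was 30 min at 37 °C with 3 nM [³H]AL-11, with unlabeled Ang IV for nonspecific binding. Read-out was GF/B filtration and β-counting, ≥2 experiments in duplicate. IC50 came from nonlinear regression and Ki via Cheng–Prusoff.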

[2] = Displacement of [3H]AL-11 from IRAP of CHO-K1 cell membrane after 30 mins by scintillation counting in presence of 30 mM EDTA and 600 uM 1,10-Phenantrone; assay type: cell membranes, Cricetulus griseus
How it was run: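 CHO-K1 membranes with endogenous IRAP (4 × 10⁵ cells) in 50 mM Tris-HCl pH 7.4 buffer were preincubated 40 min at 37 °C with compound (10⁻⁹–10⁻⁵ M final) without chelators. [³H]AL-11 (3 nM final) was then added with EDTA/1,10-Phe (final 5 mM/100 μM) for 30 min at 37 °C. Unlabeled Ang IV defined nonspecific binding. Bound radioactivity was collected on BSA-soaked GF/B filters and β-counted. Runs were ≥2× in duplicate. IC50 came from nonlinear regression and Ki from Cheng–Prusoff using the [³H]AL-11 KD.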

Aminopeptidase N, sequence (P15144 whole entry): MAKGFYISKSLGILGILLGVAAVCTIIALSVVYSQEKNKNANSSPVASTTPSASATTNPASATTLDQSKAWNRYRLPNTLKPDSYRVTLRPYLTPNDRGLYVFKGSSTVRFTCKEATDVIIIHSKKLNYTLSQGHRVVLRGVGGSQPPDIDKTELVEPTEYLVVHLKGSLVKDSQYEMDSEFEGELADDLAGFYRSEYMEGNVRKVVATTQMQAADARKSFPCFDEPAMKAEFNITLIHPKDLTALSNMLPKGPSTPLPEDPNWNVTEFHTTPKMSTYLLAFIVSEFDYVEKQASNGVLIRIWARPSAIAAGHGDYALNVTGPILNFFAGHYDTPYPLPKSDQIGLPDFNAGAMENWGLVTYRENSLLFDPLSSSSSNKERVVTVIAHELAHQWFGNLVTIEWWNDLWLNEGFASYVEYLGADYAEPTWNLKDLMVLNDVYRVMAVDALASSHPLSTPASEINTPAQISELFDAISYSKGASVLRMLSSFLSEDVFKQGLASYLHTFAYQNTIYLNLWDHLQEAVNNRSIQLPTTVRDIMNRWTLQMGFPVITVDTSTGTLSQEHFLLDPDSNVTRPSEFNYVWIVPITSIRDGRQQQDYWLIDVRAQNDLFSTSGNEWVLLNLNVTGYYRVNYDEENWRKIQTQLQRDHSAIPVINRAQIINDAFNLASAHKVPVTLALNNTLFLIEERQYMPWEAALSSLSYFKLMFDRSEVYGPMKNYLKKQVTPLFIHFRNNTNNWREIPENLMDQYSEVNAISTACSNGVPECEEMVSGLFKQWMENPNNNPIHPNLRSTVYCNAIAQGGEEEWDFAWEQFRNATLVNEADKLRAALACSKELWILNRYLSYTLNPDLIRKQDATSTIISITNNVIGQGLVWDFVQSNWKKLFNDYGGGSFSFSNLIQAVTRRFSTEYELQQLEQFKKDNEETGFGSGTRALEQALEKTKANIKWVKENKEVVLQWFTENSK

SMILES | Ki (Aminopeptidase N) | Ki [1] | Ki [2]
CN1C(=O)[C@@H](N)CCCC/C=C\C[C@@H](C(=O)NCc2ccccc2)NC(=O)[C@@H]1Cc1ccc(O)cc1 | > 100000 nM |  | 
N[C@H]1CCCC/C=C/C[C@@H](C(=O)NCc2ccccc2CC(=O)O)NC(=O)[C@H](Cc2ccc(O)cc2)NC1=O |  | 133 nM | 46.8 nM
N[C@H]1CCCCCCC[C@@H](C(=O)NCc2ccccc2CC(=O)O)NC(=O)[C@H](Cc2ccc(O)cc2)NC1=O |  | 517 nM | 12.5 nM
N[C@H]1CCCCCC[C@@H](C(=O)NCc2ccccc2CC(=O)O)NC(=O)[C@H](Cc2ccc(O)cc2)NC1=O |  | 631 nM | 28.9 nM
N[C@H]1CC/C=C/CC[C@@H](C(=O)NCc2ccccc2CC(=O)O)NC(=O)[C@H](Cc2ccc(O)cc2)NC1=O |  | 450 nM | 36.8 nM
N[C@H]1CC/C=C\CC[C@@H](C(=O)NCc2ccccc2CC(=O)O)NC(=O)[C@H](Cc2ccc(O)cc2)NC1=O |  | 568 nM | 24.8 nM
N[C@H]1CC/C=C/CC[C@@H](C(=O)NCc2ccccc2CC(=O)O)NC(=O)C[C@H](Cc2ccc(O)cc2)NC1=O |  | 74.2 nM | 9.8 nM
N[C@H]1CC/C=C/CC[C@@H](C(=O)NCc2ccccc2)NC(=O)[C@H](Cc2ccccc2)NC1=O |  | 3520 nM | 719 nM
N[C@H]1CC/C=C\CC[C@@H](C(=O)NCc2ccccc2)NC(=O)[C@H](Cc2ccccc2)NC1=O |  | 3470 nM | 287 nM
CN1C(=O)[C@@H](N)CCCC/C=C/C[C@@H](C(=O)NCc2ccccc2)NC(=O)[C@@H]1Cc1ccc(O)cc1 | > 100000 nM |  | 
CN1C(=O)[C@@H](N)CCC/C=C/CC[C@@H](C(=O)NCc2ccccc2)NC(=O)[C@@H]1Cc1ccc(O)cc1 | > 100000 nM |  | 
CN1C(=O)[C@@H](N)CCC/C=C\CC[C@@H](C(=O)NCc2ccccc2)NC(=O)[C@@H]1Cc1ccc(O)cc1 | > 100000 nM |  | 
